According to ChEMBL document CHEMBL1134385, “Flexible estrogen receptor modulators: design, synthesis, and antagonistic effects in human MCF-7 breast cancer cells” (J Med Chem, 2001):

Experiments:
Estrogen receptor = Estrogen receptor (Homo sapiens, UniProt Q92731+P03372); test: Binding affinity for estrogen receptor.; type: protein assay
MCF7 = test: Antiproliferative activity against Human MCF-7 Breast cancer cell line in vitro.; type: functional, cell-based
How it was run: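 MCF-7 cells grown in Eagle's MEM with 10% fetal calf serum and 1% nonessential amino acids, 5% CO2. Seeded at 1.5×10^4 per well, 24 h at 37 °C, then dosed from ethanol stocks over 1 nM-100 μM (vehicle 1% v/v) for 72 h. MTT at 1 mg/mL final, 2 h in the dark, DMSO solubilization, A570. Viability relative to vehicle control; IC50 from triplicate means.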

For CC/C(=C(\Cc1ccccc1)c1ccc(OCN(C)C)cc1)c1ccccc1, the Ki (Estrogen receptor) was 0.503 µM and the IC50 (MCF7) was 21.7 µM.
